We go through three compounds from publication PMC10774712 (RSC Advances, 2024).

The inhibition is the drop in the measured response relative to a control, in per cent.

Data set [1] deals with NCI 60 cancer cell lines. Briefly: NCI 60 cell panel anti-proliferative assay. Format: cell-based, human. Conditions: 10 μM single dose.
Data set [2] deals with HOP-92. Briefly: NCI 60 SRB assay. Format: cell-based. Conditions: Homo sapiens, HOP-92, read-out: growth inhibition. (In general: Sulforhodamine B stains cellular protein and so reports cell mass.)
Data set [3] has as its system P-glycoprotein. Briefly: Quantitative real time PCR for P-glycoprotein. Format: cell-based. As to conditions: MDA-MB-468/ADR cells, 72 h, in comparison to the control (1). The gist of the method: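 P-gp gene expression measured by real-time RT-PCR in 1 × 10⁵ MDA-MB-468 cells. Cells exposed to test compound at 0.125, 0.250, 0.500 and 1.000 μM for 72 h. Expression reported as fold change relative to untreated control, set at 1.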
Background: Quantitative PCR measures a nucleic acid by following its amplification.

For data set [4], the system named is male Wistar rats. Put plainly: Toxicological study / calculation of LD50. Format: in vivo, rat. The essentials: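 Adult male Wistar rats, 200 ± 20 g, acclimatised 7 days at 22 ± 3 °C under a natural light cycle and fasted 18 h before dosing. Single dose of test compound in 0.5 mL DMSO. Five dose levels given to groups of five rats.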
For data set [5], the system named is MDA-MB-468 cells. Briefly: Annexin-V-FITC/PI apoptosis assay. Format: cell-based. The gist of the method: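 MDA-MB-468 cells seeded at 4 × 10⁶ per T75 flask and exposed to test compound for 24 and 48 h, with a DMSO control. Cells trypsinised; 0.5 × 10⁶ cells washed twice in PBS and stained with 5 μl annexin V-FITC plus 5 μl PI in 1× binding buffer, 15 min, room temperature, dark. Read by flow cytometry; early, late and total apoptotic fractions scored.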

For data set [6], the system named is DOX/MDA-MB-468 cells. Briefly: MTT cytotoxicity in drug-resistant DOX/MDA-MB-468 cell line. The class given is cell-based. As to conditions: read-out: IC50 DOX/MDA-MB-468, drug-resistant DOX/MDA-MB-468 cells.
The test system of data set [7] is MDA-MB-468 cells. Briefly: Cell cycle analysis. The class given is cell-based. As to conditions: for cell cycle arrest (in words): MDA-MB-468. The essentials: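 Cells plated at 4 × 10⁶ per T75 flask and treated with test compound for 24 and 48 h. Harvested by trypsinisation, washed in PBS and fixed in ice-cold absolute alcohol. DNA stained with a commercial cell-cycle DNA reagent kit per the maker's instructions. Phase distribution determined by flow cytometry.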

The target of data set [8] is EGFR tyrosine kinase (Homo sapiens, UniProt P00533). Briefly: In vitro EGFR tyrosine kinase activity. Format: biochemical. Conditions: read-out: EGFR ± SD IC50.

“Also recorded” adds a separate entry of the source.

Regarding `CSc1nc(-c2ccc(Cl)cc2)c2c(NC(=O)c3ccccc3)nnc-2[nH]1` [Compound 6, N-(4-(4-Chlorophenyl)-6-(methylthio)-7H-pyrazolo[3,4-d]pyrimidin-3-yl)benzamide], in data set [1] (most of the cancer cell lines), the “antiproliferative activity (in words)” value is reported as “poor antiproliferative activity”. In addition, the inhibition at 10 µM in data set [2] is above 100%.
For “Ethyl 1-(3-benzamido-4-(4-chlorophenyl)-7H-pyrazolo[3,4-d]pyrimidin-6-yl)-5-(2,4-dichlorophenyl)-3-oxo-2,3-dihydro-1H-pyrazole-4-carboxylate [Compound 16]”, in data set [3], the “MDA-MB-468 P-glycoprotein fold change” value is 0.449 fold. Moreover, in data set [4] (1000 mg kg^−1), the time to death is recorded as at most 7 days. The toxic signs result in data set [4] (1000 mg kg^−1, after intraperitoneal injection) was “abdominal muscle contractions and ataxia signs”. In addition, the “effect on the animals” value in data set [4] (doses 55, 90 and 100 mg kg^−1) was “does not produce any significant effect”. Also, the “apoptosis induction (in words)” value in data set [5] (MDA-MB-468) is “increased the percentage of apoptotic cells in a time-dependent manner”. In addition, in data set [5] (MDA-MB-468, IC50 of compound, DMSO control 0.27%), the late cellular apoptosis came out at 54.61%. In data set [5] (MDA-MB-468, IC50 of compound, DMSO control 0.39%, lower right quadrant), this compound displayed an early/primary apoptosis of 18.08%. This compound had a total apoptosis in data set [5] (MDA-MB-468, IC50 of compound, DMSO control 2.09%) of 46.59%. The same compound yielded a late apoptosis in data set [5] (MDA-MB-468, IC50 of compound, control 0.25%, upper right quadrant) of 31.47%. The IC50 in data set [6] was 844 nM; in data set [8] it was 34 ± 2 nM. In addition, the “cell cycle arrest (in words)” value in data set [7] was “cell cycle arrest at the S phase; also recorded: G1 and S phases arrest pattern”; in data set [7] (listed as 16a), “induce cell cycle arrest with concurrent increase in G1 and S population”. The “cells in S phase (%DIP S)” value in data set [7] (MDA-MB-468, compound at its IC50, control 22.98%) was determined as 28.16%. In addition, the “cells in G1 phase (%DIP G1)” value in data set [7] (MDA-MB-468, compound at its IC50, control 52.76%) came out at 57.41%.
Consider “N-(4-(4-Chlorophenyl)-6-(4-cyano-5-(2,4-dichlorophenyl)-3-oxo-2,3-dihydro-1H-pyrazol-1-yl)-7H-pyrazolo[3,4-d]pyrimidin-3-yl)benzamide [Compound 15]”, for which, in data set [3], the “MDA-MB-468 P-glycoprotein fold change” value was 0.301 fold. Also, the cell growth inhibition entry in data set [1] (some melanoma, ovarian, renal and breast cancer cell lines) is listed as “above 100%”. Further, the results for the IC50 in data set [6] and in data set [8] were 267 nM and 135 ± 6 nM, respectively.
